Measured values collected from several papers.
Each line is one published result; the experiments were not run side by side.
FLT3 F691L/ITD: Receptor-type tyrosine-protein kinase FLT3 (FLT3, Homo sapiens, UniProt P36888, F691L/ITD)
FLT3 K663Q: Receptor-type tyrosine-protein kinase FLT3 (FLT3, Homo sapiens, UniProt P36888, K663Q)
FLT3: Receptor-type tyrosine-protein kinase FLT3 (FLT3, Homo sapiens, UniProt P36888)
FLT3 D835Y: Receptor-type tyrosine-protein kinase FLT3 (FLT3, Homo sapiens, UniProt P36888, D835Y)
FLT3 D835V/ITD: Receptor-type tyrosine-protein kinase FLT3 (FLT3, Homo sapiens, UniProt P36888, D835V/ITD)
FLT3 D835H: Receptor-type tyrosine-protein kinase FLT3 (FLT3, Homo sapiens, UniProt P36888, D835H)

| Compound | target | assay | conditions | endpoint | result |
| --- | --- | --- | --- | --- | --- |
| CO[C@@H](C)c1c(Nc2ccc([C@@H](N(C)C(=O)C3CCS(=O)(=O)CC3)C(F)(F)F)cc2)cnc2cc(Cl)nn12 | FLT3 F691L/ITD | cell-free assay, competition with immobilised ligand | 1 µM | remaining binding | 87% |
| N[C@@H]1CCN(c2nccc(-c3cnn4ncccc34)n2)C1 | FLT3 K663Q | binding | 1 µM | remaining binding | 100% |
| CCCOc1ccc(OC)c(F)c1C(=O)c1ccc(C(=O)N[C@@H]2CNC[C@H]2NC(=O)c2ccc3[nH]ncc3c2)cc1 | FLT3 | enzyme activity, inhibitor | 10 µM | remaining activity | 32% |
| Cc1cnc(NC2CCOCC2)nc1-n1cnc(C(=O)NC(CN)c2cc(F)cc(Cl)c2)c1 (stereo not drawn) | FLT3 D835Y | enzyme activity, inhibitor, radiometric | 1 µM | remaining activity | 105% |
| O=C(c1ccc(Nc2nccc(-c3cc4ccccc4s3)n2)cc1)N1CCC(N2CCCC2)CC1 | FLT3 D835V/ITD | binding, competition with immobilised ligand | 1 µM | remaining binding | 8.3% |
| CC1CCCN1c1nccc(-c2cnn3ncccc23)n1 (stereo not drawn) | Receptor-type tyrosine-protein kinase FLT3 (FLT3, Homo sapiens, UniProt P36888, D835V) | binding | 1 µM | remaining binding | 79% |
| Cc1ccc(NC(=O)c2ccc(C)c(C(F)(F)F)c2)cc1C#Cc1nn(C2CCC(O)CC2)c2ncnc(N)c12 (stereo not drawn) | FLT3 | cell-free assay | 10 µM | remaining signal | 73% |
| c1cnn2ncc(-c3ccnc(N4CCC45COC5)n3)c2c1 | FLT3 D835Y | binding | 1 µM | remaining binding | 62% |
| NS(=O)(=O)c1cc(NC(=O)C2(c3ccccc3Cl)CC2)ccc1Oc1cccc(Cl)c1 | Receptor-type tyrosine-protein kinase FLT3 (FLT3, Homo sapiens, UniProt P36888, R834Q) | cell-free assay, competition with immobilised ligand | 1 µM | remaining binding | 100% |
| C[C@@H]1CCN(c2nccc(-c3cnn4ncccc34)n2)C1 | FLT3 K663Q | binding | 1 µM | remaining binding | 100% |
| O=C(c1ccc(Nc2ncc(Cl)c(-c3ccc(Cl)s3)n2)cc1)N1CCC(N2CCCC2)CC1 | FLT3 F691L/ITD | binding, competition with immobilised ligand | 1 µM | remaining binding | 1.8% |
| CCN(CC)CCNC(=O)c1c(C)[nH]c(/C=C2\C(=O)Nc3ccc(F)cc32)c1C | FLT3 | enzyme activity, inhibitor | 1 µM | remaining activity | 1% |
| Cc1c(NC(=O)c2cc(C(N)=O)nc3cc(F)ccc23)c(C(F)(F)F)nn1Cc1ccc(C(C)(C)C)cc1 | FLT3 | cell-free assay, competition with immobilised ligand | 1 µM | remaining binding | 100% |
| CN(C)c1ncc(F)c(-c2cnn3ncccc23)n1 | FLT3 K663Q | binding | 1 µM | remaining binding | 100% |
| O=C1NC(=O)c2cc(Nc3ccc(F)cc3)c(Nc3ccc(F)cc3)cc21 | FLT3 | cell-free assay | 0.5 µM | remaining signal | 91.5% |
| CC(C)CC(=O)N1CCc2nc(-c3ccc(Br)cc3)nc(N(C)Cc3ccccc3)c2C1 | FLT3 F691L/ITD | cell-free assay, competition with immobilised ligand | 0.1 µM | remaining binding | 68% |
| O=C(c1ccc(Nc2ncc(Cl)c(-c3cc4ccccc4s3)n2)cc1)N1CCC(N2CCCC2)CC1 | FLT3 D835V/ITD | binding, competition with immobilised ligand | 1 µM | remaining binding | 7.6% |
| N#CC1(c2ccccn2)CCN(Cc2cc(C(=O)N3CCCC3)c(=O)n3ccccc23)CC1 | FLT3 D835Y | cell-free assay, competition with immobilised ligand | 1 µM | remaining binding | 71% |
| COc1ccnn2ncc(-c3ccnc(N(C)C)n3)c12 | FLT3 D835H | binding | 1 µM | remaining binding | 100% |
| COc1cc2c(Nc3ccc(Br)cc3F)ncnc2cc1OCC1CCN(C)CC1 | FLT3 | cell-free assay | 0.5 µM | remaining signal | 43.7% |
| CCOCCn1cc(C(=O)Nc2ccc(-n3nc(-c4cccnc4)cc3C(F)(F)F)cn2)ccc1=O | FLT3 D835H | cell-free assay, competition with immobilised ligand | 1 µM | remaining binding | 87% |
